# Measurements collected from several papers.
# Lines come from different studies, so protocols differ.
SMILES,cell line,assay,conditions,endpoint,result
N.N.[Cl][Pt][Cl],SMMC-7721,"cell growth or viability, MTT",48 h,IC50,6.43 µM
CC1=C(O)C(=O)C=C2C1=CC=C1[C@@]2(C)CC[C@@]2(C)[C@@H]3C[C@](C)(C(=O)O)CC[C@]3(C)CC[C@]12C,SMMC-7721,"cell growth or viability, MTT",20 µM,inhibition,70.6%
O=C1OC[C@H](Cc2cccc(O)c2)[C@H]1Cc1cccc(O)c1,SPCA1,"cell growth or viability, MTT",,IC50,42.2 µM
COc1cccc(CCNCc2c(N)nc(N)nc2C2CC2)c1,Vero,"cell growth or viability, SRB",,IC50,7.2 µM
COC(=O)[C@@H](N)CCCNC(N)=N[N+](=O)[O-],RAW264.7,"NO release, inhibitor, Griess","250 µM, LPS-stimulated",inhibition,54%
N.N.[Cl][Pt][Cl],M109,"cell growth or viability, MTT",,IC50,0.97 µM
O=C(CC(=O)c1ccccc1)c1ccccc1,HL-60,"cell growth or viability, resazurin","72 h, dark",IC50,15.5 µM
Nc1nc(N)c(CNCCc2ccc(F)cc2)c(C2CC2)n1,Vero,"cell growth or viability, SRB",,IC50,> 100 µM
N.N.[Cl][Pt][Cl],CD4,cell growth or viability,72 h,IC50,2.2 µg/mL
COc1ccc(CCNCc2c(N)nc(N)nc2C2CC2)cc1,Vero,"cell growth or viability, SRB",,IC50,71 µM
COc1cc(O)c(C(=O)/C=C/c2ccc(O)cc2)c(OC)c1,SPCA1,"cell growth or viability, MTT",,IC50,25 µM
COc1cc2oc3cc(O)c(OC)c(CC=C(C)C)c3c(=O)c2c(O)c1CC=C(C)C,22Rv1,cell growth or viability,48 h,IC50,27.1 µM
COc1cc(O)c(C(=O)/C=C/c2ccccc2)c(OC)c1,SPCA1,"cell growth or viability, MTT",,IC50,31.7 µM
CC(C)[C@H](NC(=O)[C@H](Cc1c[nH]c2ccccc12)NC(=O)[C@H](Cc1c[nH]cn1)NC(=O)[C@H](CCCNC(=N)N)NC(=O)[C@H](CCCNC(=N)N)NC(=O)[C@H](Cc1c[nH]c2ccccc12)NC(=O)[C@H](Cc1c[nH]c2ccccc12)NC(=O)[C@H](Cc1c[nH]cn1)NC(=O)[C@H](Cc1c[nH]c2ccccc12)NC(=O)[C@H](CCCNC(=N)N)NC(=O)[C@@H](N)CCCCN)C(=O)N[C@H](C(=O)N[C@@H](Cc1c[nH]c2ccccc12)C(N)=O)C(C)C,RAW264.7,"cell growth or viability, MTT",24 h,IC50,111 µM
